ChEMBL document CHEMBL4732156, “Novel boronium salt exhibits substantial antibacterial activity when compared to a commercial quaternary ammonium disinfectant” (Bioorg Med Chem Lett, 2021)
Calls of active or inactive are those of the source. The rule behind the calls is not given here.

Experiments:
Pseudomonas aeruginosa [1] = assay: Antibacterial activity against Pseudomonas aeruginosa ATCC 27853 at 1:8 dilution incubated for 24 hrs by disc diffusion method; format: functional, organism-based
Method in brief: (§1)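 Kirby-Bauer disc diffusion. 6 mm paper discs are loaded with 20 µL of the 1:8 (2.81 mg/mL) or 1:128 (0.17 mg/mL) dilution, dried 30 min and stored at 4–8 °C. A lawn of about 5.0×10^5 CFU/mL is swabbed onto Mueller–Hinton agar with the plate spinning. Plates are incubated 24 h at 37 °C and the inhibition zone is measured in mm by digital caliper.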

Pseudomonas aeruginosa [2] = assay: Antibacterial activity against Pseudomonas aeruginosa ATCC 27853 at 1:128 dilution incubated for 24 hrs by disc diffusion method; format: functional, organism-based; method in brief: as §1
Escherichia coli [3] = assay: Antibacterial activity against Escherichia coli ATCC 25922 at 1:128 dilution incubated for 24 hrs by disc diffusion method; format: functional, organism-based; method in brief: as §1
Pseudomonas aeruginosa [4] = assay: Bactericidal activity against Pseudomonas aeruginosa ATCC 27853 incubated for 24 hrs followed by transferring and culturing on SBA plate and measured after 18 to 24 hrs by agar plate based analysis; format: functional; details: time 42-48 hrs
Method in brief: (§2)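 After 24 h of microdilution (about 5.0×10^5 CFU/mL, Mueller–Hinton broth, 37 °C, 100 rpm), 100 µL from each clear well, including the MIC well, is spread on 5% sheep blood agar. Plates are incubated 18–24 h at 37 °C. MBC is the first concentration giving zero colonies.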

Escherichia coli [5] = assay: Bactericidal activity against Escherichia coli ATCC 25922 incubated for 24 hrs followed by transferring and culturing on SBA plate and measured after 18 to 24 hrs by agar plate based analysis; format: functional; details: time 42-48 hrs; method in brief: as §2
Erythrocyte [6] = assay: Induction of hemolysis in RBC (unknown origin) at higher concentration; format: cell-based
Pseudomonas aeruginosa [7] = assay: Antibacterial activity against Pseudomonas aeruginosa ATCC 27853 assessed as reduction in bacterial growth incubated for 24 hrs by turbidity based analysis; format: functional
Method in brief: (§3)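 Broth microdilution in Mueller–Hinton broth. Agents start from 4.5% stocks and are diluted two-fold in deionized water. Final well range is 22.5 to 0.02 mg/mL; inoculum is about 5.0×10^5 CFU/mL from 18–24 h SBA colonies. Plates are incubated 18–24 h at 37 °C in ambient air at 100 rpm. MIC is the lowest concentration giving a clear well on mirrored 3X visual reading.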

Escherichia coli [8] = assay: Potency index, ratio of MIC of BacDown QAC to MIC of compound for antibacterial activity against Escherichia coli ATCC 25922 assessed as reduction in bacterial growth incubated for 24 hrs by turbidity based analysis; format: functional
Escherichia coli [9] = assay: Antibacterial activity against Escherichia coli ATCC 25922 at 1:8 dilution incubated for 24 hrs by disc diffusion method; format: functional, organism-based; method in brief: as §1
Staphylococcus aureus [10] = assay: Bactericidal activity against Staphylococcus aureus ATCC 29213 incubated for 24 hrs followed by transferring and culturing on SBA plate and measured after 18 to 24 hrs by agar plate based analysis; format: functional; details: time 42-48 hrs; method in brief: as §2
Staphylococcus aureus [11] = assay: Antibacterial activity against Staphylococcus aureus ATCC 29213 assessed as reduction in bacterial growth incubated for 24 hrs by turbidity based analysis; format: functional; method in brief: as §3
Pseudomonas aeruginosa [12] = assay: Potency index, ratio of MIC of BacDown QAC to MIC of compound for antibacterial activity against Pseudomonas aeruginosa ATCC 27853 assessed as reduction in bacterial growth incubated for 24 hrs by turbidity based analysis; format: functional
Staphylococcus aureus [13] = assay: Antibacterial activity against Staphylococcus aureus ATCC 29213 assessed as zone of inhibition at 1:8 dilution incubated for 24 hrs by disc diffusion method; format: functional; method in brief: as §1
Staphylococcus aureus [14] = assay: Potency index, ratio of MIC of BacDown QAC to MIC of compound for antibacterial activity against Staphylococcus aureus ATCC 29213 assessed as reduction in bacterial growth incubated for 24 hrs by turbidity based analysis; format: functional
Escherichia coli [15] = assay: Antibacterial activity against Escherichia coli ATCC 25922 assessed as reduction in bacterial growth incubated for 24 hrs by turbidity based analysis; format: functional; method in brief: as §3
Staphylococcus aureus [16] = assay: Antibacterial activity against Staphylococcus aureus ATCC 29213 assessed as zone of inhibition at 1:128 dilution incubated for 24 hrs by disc diffusion method; format: functional; method in brief: as §1
Erythrocyte [17] = assay: Induction of hemolysis in RBC (unknown origin) at lower concentration; format: cell-based

SMILES	Activity (Pseudomonas aeruginosa [1])	Activity (Pseudomonas aeruginosa [2])	Activity (Escherichia coli [3])	MBC (Pseudomonas aeruginosa [4])	MBC (Escherichia coli [5])	Activity (Erythrocyte [6])	MIC (Pseudomonas aeruginosa [7])	Ratio (Escherichia coli [8])	Activity (Escherichia coli [9])	MBC (Staphylococcus aureus [10])	MIC (Staphylococcus aureus [11])	Ratio (Pseudomonas aeruginosa [12])	inhibition zone (IZ) (Staphylococcus aureus [13])	Ratio (Staphylococcus aureus [14])	MIC (Escherichia coli [15])	inhibition zone (IZ) (Staphylococcus aureus [16])	Activity (Erythrocyte [17])
CCCCCCCCCCCCCCCC[N+](C)(C)[BH2-][N+](C)(C)Cc1ccccc1.I	inactive	inactive	inactive	170 µg/mL	40 µg/mL	Toxic	170 µg/mL	4	inactive	40 µg/mL	20 µg/mL	8	14.8 mm	4	40 µg/mL	7.6 mm	Non-Toxic
CCCCCCCCCCCCCCCC[N+](C)(C)[BH2-][N+](C)(C)C.I	inactive	inactive	inactive			Toxic	> 22500 µg/mL		inactive		> 22500 µg/mL				> 22500 µg/mL		Non-Toxic
